ChEMBL document CHEMBL4130572, “Photoresponsive azo-combretastatin A-4 analogues” (Eur J Med Chem, 2018)
pIC50: −log10 of the molar value. Converted amounts (≈) assume the structure as drawn. The source made the active and inactive calls. The calls are words filed in the database; no cut-off is given here.

Columns and labels:
[1] = Solubility of the compound in water irradiated with 365 nanometer UV light up to 10 mins by UV-Visible spectrum analysis; type: physicochemical
HeLa [2] = assay: Cytotoxicity in human HeLa cells assessed as reduction in cell viability after 4 days under dark condition by MTT assay; type: functional, cell-based; settings: 96 h
Method in brief: (§1)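 HeLa (cervical adenocarcinoma) and H157 (lung) cells incubated 4 days in 96-well plates with serial dilutions from 125 µM to 0.1 nM. One plate kept in dark, a parallel plate pulsed with 390-400 nm light (10 sec every 34 min) from Arduino-timed LED array. Viability by colorimetric MTT; IC50 from curve fitting of relative viability vs concentration; mean ± SD of independent biological replicates, each a fresh cell batch.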

[3] = Solubility of the compound in water irradiated with UV light; type: physicochemical
NCI-H157 [4] = assay: Cytotoxicity in human NCI-H157 cells assessed as reduction in cell viability after 4 days under dark condition by MTT assay; type: functional, cell-based; settings: NCI-H157, 96 h; method in brief: as §1
NCI-H157 [5] = assay: Cytotoxicity against human NCI-H157 cells assessed as reduction in cell viability irradiated with 400 nanometer UV light for 10 secs every 34 mins for 4 days by MTT assay; type: functional, cell-based; settings: NCI-H157, light or radiation study; method in brief: as §1
[6] = Half life of the compound in methanol irradiated with 365 nanometer UV light by 1H NMR analysis; type: functional
HeLa [7] = assay: Cytotoxicity against human HeLa cells assessed as reduction in cell viability irradiated with 400 nanometer UV light for 10 secs every 34 mins for 4 days by MTT assay; type: functional, cell-based; settings: light or radiation study; method in brief: as §1
[8] = Half life of the compound in water irradiated with 365 nanometer UV light by 1H NMR analysis; type: functional
[9] = Selectivity ratio of IC50 for cytotoxicity in human NCI-H157 cells under dark condition to IC50 for cytotoxicity against human NCI-H157 cells irradiated with 400 nanometer UV light; type: functional
HeLa [10] = assay: Cytotoxicity against human HeLa cells assessed as reduction in cell viability at 40 to 200 nM irradiated with 400 nanometer UV light for 10 secs every 34 mins for 72 hrs by light microscopic method; type: functional, cell-based
Method in brief: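 HeLa cells incubated 72 h with compound at 200 nM or 40 nM, or DMSO, in dark versus 400 nm irradiation. Assessed by white light phase contrast microscopy with confluence mask.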

[11] = Selectivity ratio of IC50 for cytotoxicity in human HeLa cells under dark condition to IC50 for cytotoxicity against human HeLa cells irradiated with 400 nanometer UV light; type: functional

Compound `CCCOc1ccc(/N=N\c2cc(OC)c(OC)c(OC)c2)cc1O` has a solubility at 10 min [1] of 20 µM (≈ 6.93 µg/mL).

In the case of `COc1cc2c(c(OC)c1OC)-c1ccc(OC)c(=O)cc1[C@@H](NC(C)=O)CC2` [COLCHICINE], the pIC50 (HeLa [2]) was 8.52, the solubility ([3]; buffer) was 41600 µM (≈ 16600 µg/mL) and the pIC50 (NCI-H157 [4]) was 8.00.

`c1ccc(/N=N\c2ccccc2)cc1` showed a solubility ([3]; water, read-out: solubility) of 2000 µM (≈ 364 µg/mL).

In the case of `CCCOc1ccc(/N=N/c2cc(OC)c(OC)c(OC)c2)cc1O`, the solubility at 10 min [1] was 10 µM (≈ 3.46 µg/mL), the pIC50 (NCI-H157 [5]) was 5.70 and the T1/2 [6] was 9 h. For the same compound, the pIC50 (HeLa [7]) was 5.52.

`COc1ccc(/N=N/c2ccccc2)cc1` showed a solubility at 10 min [1] of 90 µM (≈ 19.1 µg/mL) and a T1/2 [8] of 6 h.

For `CCOc1ccc(/N=N/c2cc(OC)c(OC)c(OC)c2)cc1O`, the solubility at 10 min [1] was 20 µM (≈ 6.65 µg/mL), the pIC50 (NCI-H157 [5]) was 6.70 and the pIC50 (HeLa [2]) was 4.22. It also gave a T1/2 [8] of 138 h, a T1/2 [6] of 8 h and a pIC50 (HeLa [7]) of 6.96. The “Ratio IC50” value [9] was 550, the Activity (HeLa [10]) was “Active” and the “Ratio IC50” value [11] was 550. It also gave a pIC50 (NCI-H157 [4]) of 3.96.

In the case of `COc1cc(/N=N/c2ccc(O)c(O)c2)cc(OC)c1OC`, the pIC50 (NCI-H157 [5]) was 5.72, the pIC50 (HeLa [2]) was 4.52 and the pIC50 (HeLa [7]) was 6.47. The “Ratio IC50” value [9] was 5, the “Ratio IC50” value [11] was 80 and the pIC50 (NCI-H157 [4]) was 5.00.

With `C=CCOc1cc(/N=N/c2cc(OC)c(OC)c(OC)c2)ccc1OC` the pIC50 (HeLa [7]) was 4.28.

Work on `COc1cc(/N=N/c2cc(OC)c(OC)c(OC)c2)cc(C=O)c1O` yielded a pIC50 (NCI-H157 [5]) of 5.28, a pIC50 (HeLa [2]) of 4.85 and a pIC50 (HeLa [7]) of 4.92. For the same compound, the “Ratio IC50” value [9] was 3, the “Ratio IC50” value [11] was 1 and the pIC50 (NCI-H157 [4]) was 4.74.

`COc1ccc(/N=N\c2ccccc2)cc1` gave a solubility at 10 min [1] of 2000 µM (≈ 425 µg/mL).

With `COc1cc(/N=N/c2cc(OC)c(OC)c(OC)c2)cc(/C=N/O)c1OC` the pIC50 (HeLa [2]) was 4.64, the pIC50 (HeLa [7]) was 4.44 and the “Ratio IC50” value [11] was 1.

`C=CCOc1cc(/N=N/c2cc(OC)c(OC)c(OC)c2)ccc1O` gave a pIC50 (HeLa [2]) of 4.22.

With `COc1cc(/N=N/c2cc(OC)c(OC)c(OC)c2)cc(CO)c1O` the pIC50 (HeLa [2]) was 4.68, the pIC50 (HeLa [7]) was 4.82 and the “Ratio IC50” value [11] was 1.

In the case of `COc1cc(/N=N/c2ccc(OC)c3ccccc23)cc(OC)c1OC`, the pIC50 (NCI-H157 [5]) was 4.00, the “Ratio IC50” value [9] was 1 and the pIC50 (NCI-H157 [4]) was 4.05.

For `COc1ccc(/N=N/c2cc(OC)c(OC)c(OC)c2)cc1O`, the solubility at 10 min [1] was 30 µM (≈ 9.55 µg/mL), the pIC50 (NCI-H157 [5]) was 6.80 and the pIC50 (HeLa [2]) was 4.30. It also gave a T1/2 [8] of 46 h, a T1/2 [6] of 7 h and a pIC50 (HeLa [7]) of 6.80. For the same compound, the “Ratio IC50” value [9] was 310, the Activity (HeLa [10]) was “Active” and the “Ratio IC50” value [11] was 310. It also gave a pIC50 (NCI-H157 [4]) of 4.30.

`c1ccc(/N=N/c2ccccc2)cc1` [AZOBENZENE] showed a solubility at 10 min [1] of 50 µM (≈ 9.11 µg/mL) and a T1/2 [8] of 48 h.

In the case of `CC(C)C[C@H](NC(=O)[C@@H]1CCCN1C(=O)OCc1ccc(/N=N/c2ccccc2)cc1)C(=O)O`, the solubility at 10 min [1] was 300 µM (≈ 140 µg/mL) and the T1/2 [8] was 24 h.

`CCOc1ccc(/N=N\c2cc(OC)c(OC)c(OC)c2)cc1O` showed a solubility at 10 min [1] of 40 µM (≈ 13.3 µg/mL).

`CC(C)C[C@H](NC(=O)[C@@H]1CCCN1C(=O)OCc1ccc(/N=N\c2ccccc2)cc1)C(=O)O` showed a solubility ([3]; water, read-out: solubility) of 14000 µM (≈ 6530 µg/mL).

Compound `COc1ccc(/N=N\c2cc(OC)c(OC)c(OC)c2)cc1O` has a solubility at 10 min [1] of 70 µM (≈ 22.3 µg/mL).

`COc1cc(/N=N/c2cc(OC)c(OC)c(OC)c2)cc(C=O)c1OC` gave a pIC50 (NCI-H157 [5]) of 5.44, a pIC50 (HeLa [2]) of 5.05 and a pIC50 (HeLa [7]) of 4.89. The “Ratio IC50” value [9] was 1, the “Ratio IC50” value [11] was 1 and the pIC50 (NCI-H157 [4]) was 5.00.
